Test results: ChEMBL document CHEMBL1123468, “Synthesis and antiviral activity of (E)-5-(2-bromovinyl)uracil and (E)-5-(2-bromovinyl)uridine” (1986)
Converted amounts (≈) assume the structure as drawn. “And” between values parts separate entries of the source, which are not always exact repeats. Equal values may be shown once.

Columns and labels:
E6SM [1] = assay: The concentration required to reduce the cytopathogenicity of HSV-1 (KOS) in E6SM cell culture by 50% in absence of dThd; assay type: functional; conditions: Homo sapiens
Method in brief: (§1)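 E6SM cells infected with HSV-1 (KOS), with dThd added to the culture medium at the stated concentration. The value is the minimum concentration that reduces viral cytopathogenicity by 50%.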

E6SM [2] = assay: The concentration required to reduce the cytopathogenicity of HSV-1 (KOS) in E6SM cell culture by 50% in presence 0 ug/mL of 50 ug/mL of 6-aminothymine; assay type: functional; conditions: Homo sapiens
Method in brief: (§2)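 E6SM cells infected with HSV-1 (KOS), with 6-aminothymine or benzylacyclouridine added to the medium at the stated concentration. The value is the minimum concentration that reduces viral cytopathogenicity by 50%.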

E6SM [3] = assay: The concentration required to reduce the cytopathogenicity of HSV-1 (KOS) in E6SM cell culture by 50% in presence of 30 ug/mL dThd; assay type: functional; conditions: Homo sapiens
Method in brief: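 Thymidine (dThd) was added to the E6SM culture medium alongside the test compound, and cells were infected with HSV-1 strain KOS. The endpoint is the minimum inhibitory concentration that reduces viral cytopathogenicity by 50%. The cytopathogenicity inhibition procedure follows the earlier-described method.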

E6SM [4] = assay: The concentration required to reduce the cytopathogenicity of HSV-1 (KOS) in E6SM cell culture by 50% in presence of specified concentrations of benzylacyclouridine; assay type: functional, Homo sapiens
Method in brief: (§3)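 E6SM cultures were infected with HSV-1 strain KOS. 6-Aminothymine or benzylacyclouridine was present in the medium together with the test compound. The value is the minimum concentration giving 50% reduction of viral cytopathogenicity, scored by the earlier-described cytopathogenicity inhibition procedure.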

[5] = The concentration required to reduce the cytopathogenicity of HSV-1 (KOS) in PRK cell culture by 50% in presence of specified concentrations of 6-aminothymine; assay type: functional, Oryctolagus cuniculus
Method in brief: (§4)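 The cells were primary rabbit kidney (PRK) cultures infected with HSV-1 strain KOS, with 6-aminothymine co-present in the medium. The value is the minimum inhibitory concentration that reduces viral cytopathogenicity by 50%, using the previously described cytopathogenicity inhibition method.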

E6SM [6] = assay: The concentration required to reduce the cytopathogenicity of HSV-1 (KOS) in E6SM cell culture by 50% in absence of Urd; assay type: functional; conditions: Homo sapiens
Method in brief: (§5)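 E6SM cells infected with HSV-1 (KOS), with Urd or dUrd added alone or together with 6-aminothymine (50 μg/mL). The value is the minimum concentration that reduces viral cytopathogenicity by 50%.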

E6SM [7] = assay: The concentration required to reduce the cytopathogenicity of HSV-1 (KOS) in E6SM cell culture by 50% in presence of 1 ug/mL of Urd and 50 ug/mL of 6-aminothymine; assay type: functional; conditions: Homo sapiens; method in brief: as §5
E6SM [8] = assay: The concentration required to reduce the cytopathogenicity of HSV-1 (KOS) in E6SM cell culture by 50% in presence of specified concentrations of 6-aminothymine; assay type: functional; conditions: Homo sapiens; method in brief: as §3
E6SM [9] = assay: The concentration required to reduce the cytopathogenicity of HSV-1 (KOS) in E6SM cell culture by 50% in presence of 3 ug/mL dThd; assay type: functional; conditions: Homo sapiens; method in brief: as §1
HeLa [10] = assay: The concentration required to reduce the cytopathogenicity of HSV-1 (KOS) in HeLa cell culture by 50% in presence of specified concentrations of 6-aminothymine; assay type: functional, Homo sapiens
PRK = assay: The compound was tested for its antiviral activity against HSV-1 (KOS) virus in PRK cell line; assay type: functional; conditions: Oryctolagus cuniculus
Method in brief: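 Primary rabbit kidney cells infected with HSV-1 (KOS). The value is the minimum concentration that cuts viral cytopathogenicity by 50%. Cytotoxicity was judged as microscopically detectable alteration of cell morphology at up to 400 μg/mL.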

E6SM [11] = assay: The concentration required to reduce the cytopathogenicity of HSV-1 (KOS) in E6SM cell culture by 50% in presence of 100 ug/ml concentrations of 6-aminothymine; assay type: functional; conditions: Homo sapiens; method in brief: as §2
E6SM [12] = assay: The concentration required to reduce the cytopathogenicity of HSV-1 (KOS) in E6SM cell culture by 50% in presence of 0 ug/mL concentrations of benzylacyclouridine; assay type: functional; conditions: Homo sapiens; method in brief: as §2
E6SM [13] = assay: The concentration required to reduce the cytopathogenicity of HSV-1 (KOS) in E6SM cell culture by 50% in presence of 0 ug/mL concentrations of 6-aminothymine; assay type: functional; conditions: Homo sapiens; method in brief: as §2
E6SM [14] = assay: The concentration required to reduce the cytopathogenicity of HSV-1 (KOS) in E6SM cell culture by 50% in presence of 10 ug/mL concentrations of benzylacyclouridine; assay type: functional, Homo sapiens; method in brief: as §2
[15] = The concentration required to reduce the cytopathogenicity of HSV-1 (KOS) in PRK cell culture by 50% in presence of 100 ug/mL concentrations of 6-aminothymine; assay type: functional; conditions: Oryctolagus cuniculus; method in brief: as §4
HeLa [16] = assay: The concentration required to reduce the cytopathogenicity of HSV-1 (KOS) in HeLa cell culture by 50% in presence of 4 ug/mL concentrations of 6-aminothymine; assay type: functional; conditions: Homo sapiens
[17] = The concentration required to reduce the cytopathogenicity of HSV-1 (KOS) in PRK cell culture by 50% in presence of 20 ug/mL concentrations of 6-aminothymine; assay type: functional; conditions: Oryctolagus cuniculus; method in brief: as §4
E6SM [18] = assay: The concentration required to reduce the cytopathogenicity of HSV-1 (KOS) in E6SM cell culture by 50% in absence of 0 ug/mL dThd; assay type: functional; conditions: Homo sapiens; method in brief: as §1
E6SM [19] = assay: The concentration required to reduce the cytopathogenicity of HSV-1 (KOS) in E6SM cell culture by 50% in presence of 4 ug/mL concentrations of 6-aminothymine; assay type: functional; conditions: Homo sapiens; method in brief: as §3
M21 = assay: The compound was tested for its antiviral activity against HSV-1 (KOS) virus M-21 (GM137) cell line; assay type: functional; conditions: Homo sapiens
Method in brief: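 Virus-induced cytopathogenicity in cell culture, scored microscopically. The value is the minimum concentration that cuts viral cytopathogenicity by 50%. Normal cell morphology was also checked microscopically at up to 400 μg/mL.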

HeLa [20] = assay: The concentration required to reduce the cytopathogenicity of HSV-1 (KOS) in HeLa cell culture by 50% in presence of 0 ug/mL concentrations of 6-aminothymine; assay type: functional; conditions: Homo sapiens
[21] = The concentration required to reduce the cytopathogenicity of HSV-1 (KOS) in PRK cell culture 0 ug/mL specified concentrations of 6-aminothymine; assay type: functional; conditions: Oryctolagus cuniculus
E6SM [22] = assay: The concentration required to reduce the cytopathogenicity of HSV-1 (KOS) in E6SM cell culture by 50% in presence of 20 ug/mL concentrations of 6-aminothymine; assay type: functional; conditions: Homo sapiens; method in brief: as §2
HeLa [23] = assay: The concentration required to reduce the cytopathogenicity of HSV-1 (KOS) in HeLa cell culture by 50% in presence of 100 ug/mL concentrations of 6-aminothymine; assay type: functional; conditions: Homo sapiens
HeLa [24] = assay: The concentration required to reduce the cytopathogenicity of HSV-1 (KOS) in HeLa cell culture by 50% in presence of 20 ug/mL concentrations of 6-aminothymine; assay type: functional; conditions: Homo sapiens
[25] = The concentration required to reduce the cytopathogenicity of HSV-1 (KOS) in PRK cell culture by 50% in presence of 4 ug/mL concentrations of 6-aminothymine; assay type: functional; conditions: Oryctolagus cuniculus; method in brief: as §4

Structure (SMILES): O=c1[nH]c(=O)n([C@H]2C[C@H](O)[C@@H](CO)O2)cc1/C=C/Br [BRIVUDINE]
- MIC50 (E6SM [1]): 0.02 µg/mL (≈ 0.06 µM)
- MIC50 (E6SM [2]): 0.02 µg/mL (≈ 0.06 µM)
- MIC50 (E6SM [3]): 70 µg/mL
- MIC50 (E6SM [4]): 0.02 µg/mL
- MIC50 (E6SM [4]; Homo sapiens, read-out: MIC50): 0.04 µg/mL
- MIC50 [5]: 0.01 µg/mL
- MIC50 ([5]; Oryctolagus cuniculus, read-out: MIC50): 0.01 µg/mL
- MIC50 (E6SM [6]): 0.02 µg/mL (≈ 0.06 µM)
- MIC50 (E6SM [7]): 0.02 µg/mL
- MIC50 (E6SM [8]): 0.02 µg/mL
- MIC50 (E6SM [9]): 0.02 µg/mL
- MIC50 (HeLa [10]): 0.01 µg/mL and 0.02 µg/mL
- MIC50 (HeLa [10]; Homo sapiens, read-out: MIC50): 0.01 µg/mL
- MIC50 (PRK): 0.007 µg/mL (≈ 0.021 µM)

Structure (SMILES): Oc1ncc(/C=C/Br)c(O)n1
- MIC50 (E6SM [3]): > 400 µg/mL
- MIC50 (E6SM [11]): > 400 µg/mL
- MIC50 (E6SM [12]): 4 µg/mL
- MIC50 (E6SM [13]): 7 µg/mL
- MIC50 (E6SM [14]): 4 µg/mL
- MIC50 (E6SM [14]; Homo sapiens, read-out: MIC50): 4 µg/mL
- MIC50 [15]: > 400 µg/mL
- MIC50 (HeLa [16]): > 200 µg/mL
- MIC50 (E6SM [6]): 4 µg/mL (≈ 18.4 µM)
- MIC50 (E6SM [7]): > 400 µg/mL
- MIC50 (E6SM [9]): 4 µg/mL
- MIC50 [17]: > 400 µg/mL
- MIC50 (E6SM [18]): 7 µg/mL (≈ 32.3 µM)
- MIC50 (E6SM [19]): > 400 µg/mL
- MIC50 (M21): 1 µg/mL (≈ 4.61 µM)
- MIC50 (HeLa [20]): 2 µg/mL
- MIC50 [21]: > 400 µg/mL
- MIC50 (E6SM [22]): > 400 µg/mL
- MIC50 (HeLa [23]): > 200 µg/mL
- MIC50 (HeLa [24]): > 200 µg/mL
- MIC50 (PRK): > 400 µg/mL
- MIC50 [25]: > 400 µg/mL
